Tests used:
[1] = target: Cyclin-dependent kinase 1 (Homo sapiens, UniProt P06493); assay: Inhibition of CDK1
[2] = target: Cyclin-dependent kinase 5 (Homo sapiens, UniProt Q00535); assay: Inhibition of CDK5
[3] = target: Cyclin-dependent kinase 2/cyclin A (Homo sapiens) (UniProt P24941+P20248+P78396); assay: Inhibition of CDK2/cyclin A using 5-FAM-GGGPATPKKAKKL-COOH as substrate at 10 uM after 1 hr by IMAP assay; format: protein-complex assay
How it was run: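 IMAP fluorescence-polarization enzyme assay on CDK2/cyclin A, testing competition at the ATP site. Compounds tested at 10 μM, with purvalanol A at 1 μM as reference. Percent inhibition is the average ± SD of three independent experiments, or the mean of two for some compounds.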

[4] = target: Cyclin-dependent kinase 2/cyclin A (Homo sapiens, UniProt P24941); assay: Inhibition of CDK2/cyclin A using 5-FAM-GGGPATPKKAKKL-COOH as substrate after 1 hr by IMAP assay; format: protein-complex assay
How it was run: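 IMAP fluorescence-polarization assay on CDK2/cyclin A. IC50 taken from dose–response curves, given as average ± SD of three independent experiments, or the mean of two for one compound.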

[5] = target: Tyrosine-protein kinase receptor UFO (Homo sapiens) (UniProt P30530); assay: Inhibition of AXL assessed as enzyme activity at 10 uM relative to control; design: scale not given: the % may be the effect or the level left
How it was run: (§1)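 Single-point test at 10 μM in a 96-kinase screening panel. Reported as % of a DMSO negative control, where a lower value means stronger inhibition.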

[6] = target: T1, Tyrosine-protein kinase receptor UFO (Homo sapiens, UniProt P30530); assay: Inhibition of AXL
T1 sequence (P30530 whole entry): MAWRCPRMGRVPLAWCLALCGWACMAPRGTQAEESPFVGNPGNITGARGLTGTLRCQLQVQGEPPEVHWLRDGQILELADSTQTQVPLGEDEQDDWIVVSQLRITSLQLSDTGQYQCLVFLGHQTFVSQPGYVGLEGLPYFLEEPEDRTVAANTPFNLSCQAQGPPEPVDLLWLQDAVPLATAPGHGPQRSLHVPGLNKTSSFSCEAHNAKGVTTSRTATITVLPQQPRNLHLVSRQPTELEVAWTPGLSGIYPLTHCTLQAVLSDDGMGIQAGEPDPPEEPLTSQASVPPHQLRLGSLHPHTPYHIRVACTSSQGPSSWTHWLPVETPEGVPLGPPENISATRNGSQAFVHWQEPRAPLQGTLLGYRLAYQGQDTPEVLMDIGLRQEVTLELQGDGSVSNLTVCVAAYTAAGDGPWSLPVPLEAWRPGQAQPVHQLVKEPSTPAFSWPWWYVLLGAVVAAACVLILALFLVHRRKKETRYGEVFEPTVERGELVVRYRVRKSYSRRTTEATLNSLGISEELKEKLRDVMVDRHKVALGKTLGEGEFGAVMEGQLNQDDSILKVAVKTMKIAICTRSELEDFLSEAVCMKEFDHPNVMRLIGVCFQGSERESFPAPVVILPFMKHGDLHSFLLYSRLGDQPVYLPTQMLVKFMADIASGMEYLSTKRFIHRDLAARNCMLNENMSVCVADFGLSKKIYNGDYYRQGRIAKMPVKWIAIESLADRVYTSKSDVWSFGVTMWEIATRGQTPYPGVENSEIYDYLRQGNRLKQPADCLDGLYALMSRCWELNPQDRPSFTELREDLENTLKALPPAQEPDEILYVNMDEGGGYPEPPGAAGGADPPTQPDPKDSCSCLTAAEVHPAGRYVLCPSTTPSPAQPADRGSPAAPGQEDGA

[7] = target: Receptor-type tyrosine-protein kinase FLT3 (Homo sapiens) (UniProt P36888); assay: Inhibition of FLT3 assessed as enzyme activity at 10 uM relative to control; design: scale not given: the % may be the effect or the level left; how it was run: as §1
[8] = target: T2, Receptor-type tyrosine-protein kinase FLT3 (Homo sapiens, UniProt P36888); assay: Inhibition of FLT3
T2 sequence (P36888 whole entry): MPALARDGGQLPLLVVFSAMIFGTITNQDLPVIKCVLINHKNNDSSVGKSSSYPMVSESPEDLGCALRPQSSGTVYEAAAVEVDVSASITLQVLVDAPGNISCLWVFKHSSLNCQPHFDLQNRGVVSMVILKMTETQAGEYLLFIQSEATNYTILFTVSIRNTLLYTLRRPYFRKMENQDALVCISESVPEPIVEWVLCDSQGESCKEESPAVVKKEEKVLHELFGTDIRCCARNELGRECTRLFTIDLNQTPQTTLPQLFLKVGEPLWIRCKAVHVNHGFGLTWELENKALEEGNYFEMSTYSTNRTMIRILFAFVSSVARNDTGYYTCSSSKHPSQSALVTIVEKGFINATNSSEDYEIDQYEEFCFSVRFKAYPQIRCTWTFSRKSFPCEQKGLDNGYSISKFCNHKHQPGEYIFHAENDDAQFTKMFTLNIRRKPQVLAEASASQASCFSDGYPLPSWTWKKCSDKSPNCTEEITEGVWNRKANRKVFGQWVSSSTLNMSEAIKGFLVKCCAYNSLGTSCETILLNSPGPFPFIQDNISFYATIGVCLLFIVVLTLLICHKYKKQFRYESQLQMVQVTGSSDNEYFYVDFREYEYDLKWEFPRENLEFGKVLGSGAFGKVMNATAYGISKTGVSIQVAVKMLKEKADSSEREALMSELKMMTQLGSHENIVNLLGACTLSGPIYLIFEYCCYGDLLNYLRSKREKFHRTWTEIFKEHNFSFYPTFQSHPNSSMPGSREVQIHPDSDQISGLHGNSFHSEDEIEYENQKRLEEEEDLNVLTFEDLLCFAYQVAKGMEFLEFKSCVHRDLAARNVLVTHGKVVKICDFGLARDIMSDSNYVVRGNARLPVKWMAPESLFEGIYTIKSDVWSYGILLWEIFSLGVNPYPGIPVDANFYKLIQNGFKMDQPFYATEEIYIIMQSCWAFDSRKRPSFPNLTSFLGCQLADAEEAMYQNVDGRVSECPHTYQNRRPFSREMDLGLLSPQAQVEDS

[9] = target: T3, MAP kinase-interacting serine/threonine-protein kinase 2 (Homo sapiens, UniProt Q9HBH9); assay: Inhibition of MNK2 assessed as enzyme activity at 10 uM relative to control; design: scale not given: the % may be the effect or the level left; how it was run: as §1
Target sequence in this assay (Q9HBH9 whole entry, looked up): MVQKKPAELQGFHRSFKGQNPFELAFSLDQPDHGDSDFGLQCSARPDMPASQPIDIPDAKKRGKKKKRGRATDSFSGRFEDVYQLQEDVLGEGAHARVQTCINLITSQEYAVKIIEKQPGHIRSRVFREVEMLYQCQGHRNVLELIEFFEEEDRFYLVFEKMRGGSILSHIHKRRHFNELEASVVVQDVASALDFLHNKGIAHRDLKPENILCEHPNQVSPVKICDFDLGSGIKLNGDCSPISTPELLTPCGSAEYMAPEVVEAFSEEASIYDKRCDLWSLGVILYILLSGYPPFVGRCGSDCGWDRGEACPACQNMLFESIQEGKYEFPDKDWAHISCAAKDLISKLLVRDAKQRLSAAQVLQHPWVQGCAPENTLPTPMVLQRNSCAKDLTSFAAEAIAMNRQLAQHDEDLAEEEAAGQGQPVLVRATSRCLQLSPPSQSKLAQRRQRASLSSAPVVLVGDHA

[10] = target: T3, MAP kinase-interacting serine/threonine-protein kinase 2; assay: Inhibition of MNK2
Target sequence in this assay (Q9HBH9 whole entry): as the sequence (Q9HBH9 whole entry, looked up) above

[11] = target: T4, Serine/threonine-protein kinase PLK4 (Homo sapiens) (UniProt O00444); assay: Inhibition of PLK4 assessed as enzyme activity at 10 uM relative to control; design: scale not given: the % may be the effect or the level left; how it was run: as §1
T4 sequence (whole entry): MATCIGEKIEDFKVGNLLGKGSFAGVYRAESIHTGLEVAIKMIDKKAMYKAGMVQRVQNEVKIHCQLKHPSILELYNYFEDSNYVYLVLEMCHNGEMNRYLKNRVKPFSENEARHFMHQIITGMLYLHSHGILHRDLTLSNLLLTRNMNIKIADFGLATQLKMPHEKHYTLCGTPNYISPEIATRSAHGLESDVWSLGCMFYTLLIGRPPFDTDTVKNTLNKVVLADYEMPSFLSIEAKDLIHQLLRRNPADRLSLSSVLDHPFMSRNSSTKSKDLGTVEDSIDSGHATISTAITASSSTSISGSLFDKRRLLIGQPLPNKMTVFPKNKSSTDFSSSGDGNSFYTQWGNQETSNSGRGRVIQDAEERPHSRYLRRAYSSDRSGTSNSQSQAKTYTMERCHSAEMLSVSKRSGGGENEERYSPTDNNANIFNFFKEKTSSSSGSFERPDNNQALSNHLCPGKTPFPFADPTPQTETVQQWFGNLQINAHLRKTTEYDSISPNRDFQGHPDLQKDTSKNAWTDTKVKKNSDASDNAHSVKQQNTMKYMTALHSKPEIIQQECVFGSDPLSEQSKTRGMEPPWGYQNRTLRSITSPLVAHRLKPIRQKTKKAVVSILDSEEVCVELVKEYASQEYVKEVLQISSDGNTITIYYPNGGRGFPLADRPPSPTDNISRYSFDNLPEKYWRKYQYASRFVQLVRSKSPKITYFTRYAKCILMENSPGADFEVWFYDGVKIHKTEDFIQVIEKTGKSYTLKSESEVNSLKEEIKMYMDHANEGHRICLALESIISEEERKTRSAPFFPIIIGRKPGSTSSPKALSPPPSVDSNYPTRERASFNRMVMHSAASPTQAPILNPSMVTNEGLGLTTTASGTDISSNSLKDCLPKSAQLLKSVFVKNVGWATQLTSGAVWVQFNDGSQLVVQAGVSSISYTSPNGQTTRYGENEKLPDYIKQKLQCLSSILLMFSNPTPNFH

[12] = target: T5, Serine/threonine-protein kinase PLK4 (Homo sapiens, UniProt O00444); assay: Inhibition of PLK4
T5 sequence (O00444 whole entry): T4 sequence (whole entry)

[13] = target: T6, Protein kinase C epsilon type (Homo sapiens) (UniProt Q02156); assay: Inhibition of PRKCE assessed as enzyme activity at 10 uM relative to control; design: scale not given: the % may be the effect or the level left; how it was run: as §1
T6 sequence (whole entry): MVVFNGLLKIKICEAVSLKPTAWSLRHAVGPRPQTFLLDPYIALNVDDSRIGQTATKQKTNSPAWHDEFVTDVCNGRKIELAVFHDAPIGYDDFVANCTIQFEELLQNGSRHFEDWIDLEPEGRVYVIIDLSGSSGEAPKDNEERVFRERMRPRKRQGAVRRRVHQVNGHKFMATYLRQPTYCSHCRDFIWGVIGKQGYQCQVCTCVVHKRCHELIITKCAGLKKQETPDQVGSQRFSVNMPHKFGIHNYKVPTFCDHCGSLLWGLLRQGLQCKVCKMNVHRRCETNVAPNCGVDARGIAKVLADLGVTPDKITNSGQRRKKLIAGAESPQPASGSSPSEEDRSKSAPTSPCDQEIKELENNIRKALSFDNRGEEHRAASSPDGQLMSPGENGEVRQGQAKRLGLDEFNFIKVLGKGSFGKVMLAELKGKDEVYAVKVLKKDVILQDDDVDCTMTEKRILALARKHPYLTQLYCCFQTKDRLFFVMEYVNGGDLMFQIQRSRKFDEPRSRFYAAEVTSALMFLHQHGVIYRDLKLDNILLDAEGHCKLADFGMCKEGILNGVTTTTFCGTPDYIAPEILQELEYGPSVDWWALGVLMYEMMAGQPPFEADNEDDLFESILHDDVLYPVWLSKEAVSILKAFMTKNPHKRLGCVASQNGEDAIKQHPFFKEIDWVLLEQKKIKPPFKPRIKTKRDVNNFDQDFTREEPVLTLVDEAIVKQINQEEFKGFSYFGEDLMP

[14] = target: T7, Protein kinase C epsilon type (Homo sapiens, UniProt Q02156); assay: Inhibition of PRKCE
T7 sequence (Q02156 whole entry): T6 sequence (whole entry)

[15] = target: T3, MAP kinase-interacting serine/threonine-protein kinase 2; assay: Inhibition of MNK2 using 5-FAM-TATKSGSTTKNRFVV-NH2 as substrate preincubated for 1 hr prior substrate addition measured after 2 hrs by IMAP assay
Target sequence in this assay (Q9HBH9 whole entry): as the sequence (Q9HBH9 whole entry, looked up) above

[16] = target: MAP kinase-interacting serine/threonine-protein kinase 1 (Homo sapiens, UniProt Q9BUB5); assay: Inhibition of MNK1
[17] = Inhibition of MEK
[18] = Inhibition of MAP

Cyclin-dependent kinase 1, sequence (P06493 whole entry): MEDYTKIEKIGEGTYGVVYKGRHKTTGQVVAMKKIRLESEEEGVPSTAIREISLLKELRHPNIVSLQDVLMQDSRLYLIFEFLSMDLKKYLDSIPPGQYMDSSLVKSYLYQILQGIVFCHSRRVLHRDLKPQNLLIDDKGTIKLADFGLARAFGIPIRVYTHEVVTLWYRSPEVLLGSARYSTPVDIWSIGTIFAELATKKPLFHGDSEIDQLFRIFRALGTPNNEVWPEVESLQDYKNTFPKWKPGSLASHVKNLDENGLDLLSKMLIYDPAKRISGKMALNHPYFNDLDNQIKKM
MAP kinase-interacting serine/threonine-protein kinase 1, sequence (Q9BUB5 whole entry): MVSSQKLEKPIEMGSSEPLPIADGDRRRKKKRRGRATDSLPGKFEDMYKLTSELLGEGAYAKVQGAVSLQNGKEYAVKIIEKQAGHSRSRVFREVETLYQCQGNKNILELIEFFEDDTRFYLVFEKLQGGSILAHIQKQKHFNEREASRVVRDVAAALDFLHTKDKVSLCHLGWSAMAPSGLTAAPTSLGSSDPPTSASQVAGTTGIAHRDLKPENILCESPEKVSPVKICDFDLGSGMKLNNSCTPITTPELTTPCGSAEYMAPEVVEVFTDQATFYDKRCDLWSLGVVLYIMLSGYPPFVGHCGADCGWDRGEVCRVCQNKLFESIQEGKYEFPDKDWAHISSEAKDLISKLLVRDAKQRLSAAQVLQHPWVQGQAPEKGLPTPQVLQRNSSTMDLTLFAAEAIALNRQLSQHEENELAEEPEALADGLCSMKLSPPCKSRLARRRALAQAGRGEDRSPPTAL
Cyclin-dependent kinase 5, sequence (Q00535 whole entry): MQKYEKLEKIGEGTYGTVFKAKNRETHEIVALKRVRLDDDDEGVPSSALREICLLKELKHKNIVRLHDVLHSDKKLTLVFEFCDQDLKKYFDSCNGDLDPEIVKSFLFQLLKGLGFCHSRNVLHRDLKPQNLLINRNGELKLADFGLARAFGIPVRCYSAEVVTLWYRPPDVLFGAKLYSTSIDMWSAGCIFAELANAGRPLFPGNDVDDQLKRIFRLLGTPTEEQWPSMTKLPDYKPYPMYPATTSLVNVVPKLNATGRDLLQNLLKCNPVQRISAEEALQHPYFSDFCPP

Compound	inhibition [3]	IC50 [15]	also measured
C[C@H]1C/C=C/[C@@H](O)[C@@H](O)CC/C=C/c2cc(O)cc(O)c2C(=O)O1 [AIGIALOMYCIN D]	55%	0.45 µM	IC50 [1]: 6 µM; IC50 [2]: 6 µM; IC50 [4]: 21 µM; Activity [5]: 4.7%; Kd [6]: 1 µM; Activity [7]: 7.1%; Kd [8]: 0.3 µM; Activity [9]: 0.15%; Kd [10]: 0.16 µM; Activity [11]: 9.6%; Kd [12]: 0.26 µM; Activity [13]: 7.2%; Kd [14]: 12 µM; IC50 [16]: 40 µM
CC(C)[C@H](CO)Nc1nc(Nc2cccc(Cl)c2)c2ncn(C(C)C)c2n1	94%		
C[C@H]1CCC[C@@H](O)[C@@H](O)CCC(=O)Cc2cc(O)cc(O)c2C(=O)O1	17%	> 10 µM	
COc1cc(O)c2c(c1)CCC[C@H](O)[C@H](O)C(=O)/C=C\C[C@H](C)OC2=O			INH [17]: 4 nM
C[C@H]1CCC[C@@H](O)[C@@H](O)CCCCc2cc(O)cc(O)c2C(=O)O1	16%	> 10 µM	
COc1cc(O)cc2c1C(=O)O[C@@H](C)C/C=C/[C@@H](O)[C@@H](O)CC/C=C/2	17%	> 10 µM	
O=C1OCC/C=C/[C@@H](O)[C@@H](O)CC/C=C/c2cc(O)cc(O)c21	38%	> 10 µM	
COc1cc2c(c(OC)c1)C(=O)O[C@@H](C)C/C=C/[C@@H](O)[C@@H](O)CC/C=C/2	13%	> 10 µM	
C[C@H]1CCC[C@@H](O)[C@@H](O)CCC(O)Cc2cc(O)cc(O)c2C(=O)O1 (mixture of isomers)	6%	> 10 µM	
C[C@@H]1C/C=C/[C@@H](O)[C@@H](O)CC/C=C/c2cc(O)cc(O)c2C(=O)O1	64%	> 10 µM	IC50 [4]: 19 µM
C[C@H]1CCC[C@@H](O)[C@@H](O)CC/C=C/c2cc(O)cc(O)c2C(=O)O1	25%	1.35 µM	
COc1cc(O)c2c(c1)[C@H]1O[C@@H]1C[C@H](O)[C@H](O)C(=O)/C=C\C[C@H](C)OC2=O			INH [18]: 17 nM
COc1cc(O)c2c(c1)/C=C/CC[C@H](O)[C@H](O)/C=C/C[C@H](C)OC2=O	49%	> 10 µM	IC50 [4]: 19 µM
C[C@H]1C/C=C/[C@@H](O)[C@@H](O)CCC(=NO)Cc2cc(O)cc(O)c2C(=O)O1 (mixture of isomers)	19%	> 10 µM	
COc1cc(O)cc2c1C(=O)O[C@@H](C)CCC[C@@H](O)[C@@H](O)CC/C=C/2	10%	> 10 µM	
C[C@H]1C/C=C/CCCC/C=C/c2cc(O)cc(O)c2C(=O)O1	17%	1.61 µM	
C[C@H]1C/C=C/[C@H]2OC(C)(C)O[C@H]2CC/C=C/c2cc(O)cc(O)c2C(=O)O1	19%	0.58 µM	
C[C@H]1C/C=C/[C@@H](O)[C@@H](O)CCC(=O)Cc2cc(O)cc(O)c2C(=O)O1	21%	> 10 µM	
C[C@H]1C/C=C/[C@@H](O)[C@@H](O)CCC(O)Cc2cc(O)cc(O)c2C(=O)O1 (mixture of isomers)	8%	> 10 µM	
